# Published values gathered from unrelated publications.
# Lines come from different studies, so protocols differ.
# Target: Dual specificity tyrosine-phosphorylation-regulated kinase 2 (DYRK2, Homo sapiens, UniProt Q92630)
# Technique: competition with immobilised ligand
# Residues used in one study (Q92630 1-601): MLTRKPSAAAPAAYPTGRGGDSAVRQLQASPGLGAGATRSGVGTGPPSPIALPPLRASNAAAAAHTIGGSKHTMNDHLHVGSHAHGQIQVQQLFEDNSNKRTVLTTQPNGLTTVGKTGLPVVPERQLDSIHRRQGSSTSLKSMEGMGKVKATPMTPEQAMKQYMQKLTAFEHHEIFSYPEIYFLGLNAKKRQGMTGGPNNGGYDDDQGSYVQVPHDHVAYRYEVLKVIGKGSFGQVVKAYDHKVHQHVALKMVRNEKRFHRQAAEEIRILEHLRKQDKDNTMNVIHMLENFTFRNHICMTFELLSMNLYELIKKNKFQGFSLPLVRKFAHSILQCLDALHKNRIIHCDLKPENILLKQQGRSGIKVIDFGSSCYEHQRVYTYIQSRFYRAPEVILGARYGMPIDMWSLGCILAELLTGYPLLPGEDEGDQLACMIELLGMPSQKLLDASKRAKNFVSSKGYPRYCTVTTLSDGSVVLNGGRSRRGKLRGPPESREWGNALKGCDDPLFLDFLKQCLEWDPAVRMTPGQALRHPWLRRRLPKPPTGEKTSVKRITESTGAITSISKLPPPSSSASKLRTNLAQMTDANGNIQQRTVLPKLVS
SMILES,test,conditions,remaining binding
COc1cnc(Nc2cccc(S(N)(=O)=O)c2)nc1N1CCN(c2ccccc2)C(=O)C1,binding,1 µM,56%
O=C(NCCCN1CCOCC1)c1ccc(Nc2nccc(-c3cc4ccccc4s3)n2)cc1,binding,1 µM,16%
O=C(Nc1ccc(Oc2ccc(F)cc2)cc1)N1CCc2ncccc2[C@H]1c1ccc(F)cc1,cell-free assay,1 µM,84%
COc1ncc2cc3ccccc3nc2c1C#N,cell-free assay,5 µM,85%
CS(=O)(=O)N1CCCC(NC(=O)[C@H](CCC2CCCCC2)NC(=O)c2ccc(CNc3ncnc4c3nnn4-c3ccccc3)cc2)C1 (stereo partly shown),cell-free assay,0.1 µM,100%
C[C@@H](c1ccc(-n2cnc3c(N)ncnc32)cc1)N1CCc2nn(C)c(Cc3ccccc3)c2C1=O,binding,0.1 µM,79%
O=C(Nc1c[nH]nc1C(=O)NC1CCNCC1)c1cc(F)cc(F)c1,binding,1 µM,4.8%
CNC(=O)[C@@H]1CC[C@@H](n2c(-c3ccc4cnccc4c3)nc3ccc(C(=O)NCc4cccc(C(N)=O)c4)cc32)C1,binding,1 µM,86%
CCCOc1ccc([C@H]2[C@H](C(=O)O)[C@@H](c3ccc4c(c3)OCO4)CN2CC(=O)Nc2c(CC)cccc2CC)cc1,cell-free assay,1 µM,74%
O=C(c1ccc(Nc2ncc(Cl)c(-c3cc4ccccc4s3)n2)cc1)N1CCC(N2CCCC2)CC1,binding,1 µM,3.1%
CCN1CCN(Cc2ccc(C(=O)Nc3ccc(C)c(Oc4ccc5c(c4)CC(=O)N5)c3)cc2C(F)(F)F)CC1,binding,1 µM,95%
Cc1cnc(Nc2ccc(C(=O)N3CCC(N4CCCC4)CC3)cc2)nc1-c1cc2ccccc2s1,binding,1 µM,1.3%
C[C@H](c1ccc(F)cc1)N(Cc1cccc(C(=O)O)c1)C(=O)c1cnc2ccccc2c1,cell-free assay,1 µM,85%
